These results are taken from PMC5430754 (Acta Pharmaceutica Sinica. B, 2017).

The target of one experiment is sucrase (Rattus norvegicus, UniProt P23739). The experiment is described as follows: α-glucosidase. In kind it is biochemical. The conditions noted are these: for Sucrase Inhibition (%): at the concentration of 10^—5 mol/L.
The subject of the next experiment is maltase. The experiment is described as follows: α-glucosidase. The class given is biochemical, Rat. The conditions noted are these: for Maltase Inhibition (%): at the concentration of 10^—5 mol/L; for IC50: read-out: Maltase IC50, isolated compounds. Summed up: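 Rat small-intestinal brush-border membrane vesicles, suspended in 0.1 mol/L phosphate buffer pH 6.0, served as the α-glucosidase source. Enzyme, substrate and test compound were incubated in the same buffer for 30 min at 37 °C. The reaction was stopped by heating to 80–85 °C for 3 min. Released glucose was measured by the glucose oxidase method. Triplicates at five concentrations gave IC50 from dose–response curves; % inhibition was measured at 10⁻⁵ mol/L.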

For experiment [1], the target named is T1, porcine pancreatic lipase (Sus scrofa, UniProt P00591).
T1 sequence (P00591 1-450): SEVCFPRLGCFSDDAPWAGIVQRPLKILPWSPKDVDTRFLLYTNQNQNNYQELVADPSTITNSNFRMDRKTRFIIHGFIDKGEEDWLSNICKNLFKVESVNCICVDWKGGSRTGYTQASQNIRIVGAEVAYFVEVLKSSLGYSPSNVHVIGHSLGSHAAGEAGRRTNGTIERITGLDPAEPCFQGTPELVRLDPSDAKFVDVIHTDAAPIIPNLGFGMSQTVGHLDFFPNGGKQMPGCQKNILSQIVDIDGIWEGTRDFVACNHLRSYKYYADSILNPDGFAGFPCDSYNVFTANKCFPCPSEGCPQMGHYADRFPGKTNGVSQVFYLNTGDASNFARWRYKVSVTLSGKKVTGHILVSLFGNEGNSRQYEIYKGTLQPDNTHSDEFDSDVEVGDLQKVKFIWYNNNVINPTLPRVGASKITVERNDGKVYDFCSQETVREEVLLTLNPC
The experiment is described as follows: lipase inhibitory activity. The class given is biochemical. The conditions noted are these: for Lipase Inhibition (%): at the concentration of 10^—5 mol/L; for inhibition at 10 µM: 1 h, read-out: Lipase Inhibition (%).

[2] abbreviates: read-out: Sucrase IC50, isolated compounds.

Where two headings read alike, the source gives them in different places.

Chain of sucrase (P23739 whole entry): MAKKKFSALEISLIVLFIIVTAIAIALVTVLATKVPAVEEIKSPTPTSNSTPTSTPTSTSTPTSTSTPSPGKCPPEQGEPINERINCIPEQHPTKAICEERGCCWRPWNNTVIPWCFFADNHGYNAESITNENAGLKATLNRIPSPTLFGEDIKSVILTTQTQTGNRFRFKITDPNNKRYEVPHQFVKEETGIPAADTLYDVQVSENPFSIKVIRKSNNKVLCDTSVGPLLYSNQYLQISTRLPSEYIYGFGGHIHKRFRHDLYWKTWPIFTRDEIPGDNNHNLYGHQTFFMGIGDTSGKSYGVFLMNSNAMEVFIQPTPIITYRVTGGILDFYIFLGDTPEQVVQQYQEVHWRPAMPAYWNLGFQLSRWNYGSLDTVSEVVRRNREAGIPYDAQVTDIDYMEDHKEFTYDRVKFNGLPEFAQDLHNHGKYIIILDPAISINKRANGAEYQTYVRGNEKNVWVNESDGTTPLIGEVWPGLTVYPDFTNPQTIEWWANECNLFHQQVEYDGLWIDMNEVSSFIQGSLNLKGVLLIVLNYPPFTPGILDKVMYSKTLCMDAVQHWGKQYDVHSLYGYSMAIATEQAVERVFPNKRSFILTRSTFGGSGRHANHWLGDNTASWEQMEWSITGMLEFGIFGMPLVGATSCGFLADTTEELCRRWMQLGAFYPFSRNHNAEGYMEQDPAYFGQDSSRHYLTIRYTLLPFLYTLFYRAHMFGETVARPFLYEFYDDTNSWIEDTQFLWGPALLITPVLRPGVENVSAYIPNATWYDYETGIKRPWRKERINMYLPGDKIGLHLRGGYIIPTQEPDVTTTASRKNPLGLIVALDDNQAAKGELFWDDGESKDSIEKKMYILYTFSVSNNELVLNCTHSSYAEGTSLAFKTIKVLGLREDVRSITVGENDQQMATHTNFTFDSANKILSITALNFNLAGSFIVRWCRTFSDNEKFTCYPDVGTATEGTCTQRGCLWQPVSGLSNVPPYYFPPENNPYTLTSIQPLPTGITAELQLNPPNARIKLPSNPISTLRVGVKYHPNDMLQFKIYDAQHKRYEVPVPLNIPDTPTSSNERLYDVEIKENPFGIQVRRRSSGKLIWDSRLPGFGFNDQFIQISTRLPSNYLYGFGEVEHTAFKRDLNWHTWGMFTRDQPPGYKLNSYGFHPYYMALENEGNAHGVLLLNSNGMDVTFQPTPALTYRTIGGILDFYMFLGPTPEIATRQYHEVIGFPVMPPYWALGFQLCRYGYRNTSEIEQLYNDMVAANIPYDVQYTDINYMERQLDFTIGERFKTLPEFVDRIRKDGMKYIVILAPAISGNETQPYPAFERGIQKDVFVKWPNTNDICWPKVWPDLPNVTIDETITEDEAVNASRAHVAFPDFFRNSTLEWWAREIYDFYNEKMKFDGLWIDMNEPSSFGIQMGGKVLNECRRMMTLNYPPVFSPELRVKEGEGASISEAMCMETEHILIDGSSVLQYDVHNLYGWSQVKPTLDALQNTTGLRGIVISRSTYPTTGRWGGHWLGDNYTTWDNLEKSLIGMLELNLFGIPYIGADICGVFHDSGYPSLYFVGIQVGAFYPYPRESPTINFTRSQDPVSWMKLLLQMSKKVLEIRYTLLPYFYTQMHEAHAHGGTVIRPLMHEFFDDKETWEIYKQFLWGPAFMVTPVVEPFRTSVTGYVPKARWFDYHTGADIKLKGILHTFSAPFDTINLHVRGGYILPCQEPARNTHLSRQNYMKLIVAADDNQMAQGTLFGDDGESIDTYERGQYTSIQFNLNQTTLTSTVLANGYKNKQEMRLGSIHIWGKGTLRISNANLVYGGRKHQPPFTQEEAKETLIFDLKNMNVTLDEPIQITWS

`O=C(/C=C\c1ccc(O)cc1)O[C@@H]1Cc2c(O)cc(O)cc2O[C@@H]1c1ccc(O)c(O)c1` [Compound 1, (–)-epicatechin-3-O-(Z)-coumarate]: the “Sucrase Inhibition (%)” value at sucrase came to 45.4%. In addition, in the experiment with maltase, the “Maltase Inhibition (%)” value is reported as 71.8% and the half-maximal inhibitory concentration (IC50) turned out to be 49.7 µM. The “Lipase Inhibition (%)” value in experiment [1] amounted to 42.6%.

Regarding `O=C(/C=C/c1ccc(O)cc1)O[C@@H]1Cc2c(O)cc(O)cc2O[C@@H]1c1ccc(O)c(O)c1` [Compound 2, (–)-epicatechin-3-O-(E)-coumarate], the “Sucrase Inhibition (%)” value at sucrase is listed as 71.3%. Also, on sucrase (setting [2]), the 50% inhibitory concentration (IC50) came to 62.1 µM. Also, the “Lipase Inhibition (%)” value in experiment [1] came to 41.6%.

`O=C(/C=C/c1ccc(O)c(O)c1)O[C@@H]1Cc2c(O)cc(O)cc2O[C@@H]1c1ccc(O)c(O)c1` [Compound 3, (–)-epicatechin-3-O-(E)-caffeate]: the “Sucrase Inhibition (%)” value at sucrase came to 64.5%. The half-inhibitory concentration (IC50) on sucrase (setting [2]) came to 107 µM. Moreover, the “Lipase Inhibition (%)” value in experiment [1] stood at 36.3%.

In the case of `Oc1cc(O)c2c(c1)O[C@H](c1ccc(O)c(O)c1)[C@@H](O)C2` [Compound 4, (+)-catechin], the “Sucrase Inhibition (%)” value at sucrase amounted to 21.5%. Also, the “Maltase Inhibition (%)” value in the experiment on maltase came out at 16.1%. In experiment [1], the “Lipase Inhibition (%)” value is 64.9%. Besides, in experiment [1] (read-out: Lipase IC50, isolated compounds), the IC50 was found to be 39.7 µM.

For `O=C1c2c(O)cc(O)cc2O[C@H](c2cc(O)c(O)c(O)c2)[C@H]1O` [Compound 5, ampelopsin], the results for the IC50 (against sucrase; at maltase; in experiment [1]) were 74.6 µM, 200 µM and 20.4 µM, respectively. Moreover, the inhibition at 10 µM was 90.4% at sucrase (0.5 h, read-out: Sucrase Inhibition (%)) and 92.1% in experiment [1]. Also, the “Maltase Inhibition (%)” value with maltase was 92.0%.

Turning to `Oc1cc(O)c2c(c1)O[C@H](c1ccc(O)c(O)c1)[C@H](O)C2` [Compound 6, (–)-epicatechin], in the experiment on maltase, the “Maltase Inhibition (%)” value amounted to 48.5%. Besides, in experiment [1], half-maximal inhibition (IC50) was put at 32.2 µM and the inhibition at 10 µM is 70.4%.
